From ChEMBL document CHEMBL1938394, “Time-dependent slowly-reversible inhibition of monoamine oxidase A by N-substituted 1,2,3,6-tetrahydropyridines” (Bioorg Med Chem, 2011)

Assays:
[1] = target: T1, Amine oxidase [flavin-containing] A (Homo sapiens, UniProt P21397); experiment: Inhibition of human recombinant MAOA expressed in insect cells using kynuramine substrate after 60 mins
T1 sequence (P21397 whole entry): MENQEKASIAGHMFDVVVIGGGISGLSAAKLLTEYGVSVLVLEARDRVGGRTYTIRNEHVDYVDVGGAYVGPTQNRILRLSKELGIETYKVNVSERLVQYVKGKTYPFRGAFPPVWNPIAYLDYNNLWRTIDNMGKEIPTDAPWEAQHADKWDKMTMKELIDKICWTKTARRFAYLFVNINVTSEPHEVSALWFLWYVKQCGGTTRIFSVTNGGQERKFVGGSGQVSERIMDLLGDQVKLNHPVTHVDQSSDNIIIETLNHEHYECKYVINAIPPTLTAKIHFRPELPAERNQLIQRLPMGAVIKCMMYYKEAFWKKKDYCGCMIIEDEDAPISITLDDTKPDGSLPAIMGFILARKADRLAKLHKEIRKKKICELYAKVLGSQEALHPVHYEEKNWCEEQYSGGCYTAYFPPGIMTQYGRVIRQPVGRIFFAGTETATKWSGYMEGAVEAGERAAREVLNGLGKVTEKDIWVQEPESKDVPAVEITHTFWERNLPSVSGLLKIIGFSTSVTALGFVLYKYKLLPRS

[2] = target: T2, Amine oxidase [flavin-containing] B (Homo sapiens, UniProt P27338); experiment: Inhibition of human recombinant MAOB expressed in insect cells using benzylamine hydrochloride as substrate after 30 mins
T2 sequence (P27338 whole entry): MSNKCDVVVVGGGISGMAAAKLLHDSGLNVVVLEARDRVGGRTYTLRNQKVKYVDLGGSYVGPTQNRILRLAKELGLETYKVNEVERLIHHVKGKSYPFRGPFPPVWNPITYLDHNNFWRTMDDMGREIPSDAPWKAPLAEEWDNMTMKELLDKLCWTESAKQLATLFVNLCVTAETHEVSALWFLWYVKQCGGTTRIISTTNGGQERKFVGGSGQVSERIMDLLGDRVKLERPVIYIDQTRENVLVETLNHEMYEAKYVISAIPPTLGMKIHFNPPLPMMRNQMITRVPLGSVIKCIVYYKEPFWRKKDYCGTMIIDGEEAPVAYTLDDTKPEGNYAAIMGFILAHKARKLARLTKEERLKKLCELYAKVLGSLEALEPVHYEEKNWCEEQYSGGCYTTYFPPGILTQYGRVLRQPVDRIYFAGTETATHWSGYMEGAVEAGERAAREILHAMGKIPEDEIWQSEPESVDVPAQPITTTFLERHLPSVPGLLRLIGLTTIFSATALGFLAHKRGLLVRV
Outline: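 Human recombinant MAO-B (0.01 mg/mL) in 0.1 M isotonic phosphate buffer pH 7.4, inhibitor 0–7000 µM, benzylamine 1000 µM final, 30 min at 37 °C. Stopped with perchloric acid; benzaldehyde measured by reverse-phase HPLC with UV 254 nm. IC50 from sigmoidal log dose–response fit; triplicate, mean ± SD.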

Homo sapiens = organism: Homo sapiens; experiment: Selectivity index, ratio of IC50 for human recombinant MAOB to IC50 for human recombinant MAOA
Outline: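 MAO-A (0.005 mg/mL; 150 μM kynuramine, 60 min, 37 °C, […]) and MAO-B (0.01 mg/mL; 1000 μM benzylamine, 30 min, 37 °C, perchloric acid stop, benzaldehyde by HPLC-UV at 254 nm) in isotonic 0.1 M phosphate pH 7.4. Inhibitor 0–7000 μM. IC50s from sigmoidal log curves in triplicate. SI = MAO-B IC50 / MAO-A IC50.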

[3] = target: T1, Amine oxidase [flavin-containing] A; experiment: Inhibition of human recombinant MAOA expressed in insect cells assessed as oxidation of kynuramine substrate measured after additional substrate added after 90 mins incubation; details: 1.5 h
[4] = target: T1, Amine oxidase [flavin-containing] A; experiment: Inhibition of human recombinant MAOA expressed in insect cells using kynuramine as substrate at 50 uM preincubated up to 40 mins before kynuramine substrate addition measured after 30 mins; details: 0.5 h
Outline: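 MAO-A preincubated at 37 °C in 0.1 M isotonic phosphate buffer pH 7.4 with inhibitor, or buffer control, for […]. Diluted 50-fold into buffer containing kynuramine, then incubated 30 min. Activity is % of control; mean ± SD, n = 3.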

[5] = target: T1, Amine oxidase [flavin-containing] A; experiment: Inhibition of human recombinant MAOA expressed in insect cells assessed as formation of 4-hydroxyquinoline at 0.5 uM preincubated for 1 hr before kynuramine substrate measured after 12 hrs of dialysis
Outline: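 MAO-A (0.005 mg/mL) in 0.1 M sodium phosphate pH 7.4 made isotonic with NaCl, preincubated 1 h at 37 °C without substrate with inhibitor (final volume 1 mL), then dialyzed overnight at 0 °C against 250 mL buffer. Activity in dialysate read as product formation at 310 nm with 150 μM kynuramine over 60 min at 37 °C. 4-Hydroxyquinoline quantified by calibration curve. Means ± SD, n = 3.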

[6] = target: T1, Amine oxidase [flavin-containing] A; experiment: Uncompetitive inhibition of human recombinant MAO-A assessed as dissociation constant for enzyme-inhibitor complex by Lineweaver-Burk plot analysis
Outline: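 Human recombinant MAO-A (0.005 mg/mL) in 0.1 M sodium phosphate pH 7.4 made isotonic with NaCl, 37 °C, 30 min. Initial oxidation rates at four kynuramine levels (50–150 µM) without or with four inhibitor concentrations (range per compound, 5–1000 µM). Ki from Lineweaver–Burk plots and replots by linear regression; triplicate.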

[7] = target: T1, Amine oxidase [flavin-containing] A; experiment: Inhibition of human recombinant MAOA expressed in insect cells assessed as oxidation of kynuramine substrate at 500 uM up to 90 mins; details: 1.5 h
Outline: (§1)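 Recombinant human MAO-A incubated with kynuramine, with or without inhibitor. Product formation followed over time. A second equivalent of substrate (150 µM kynuramine) added at 90 min and fresh enzyme added at 120 min.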

[8] = target: T1, Amine oxidase [flavin-containing] A; experiment: Inhibition of human recombinant MAOA expressed in insect cells assessed as formation of 4-hydroxyquinoline at 500 uM preincubated for 1 hr before kynuramine substrate measured after 1 hr in presence of sodium borohydride
Outline: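 MAO-A preincubated 60 min at 37 °C with inhibitor, no substrate. Then 5 µL of 300 mM NaBH4 added and held 15 min at 0 °C. Dialysed overnight at 0 °C against 0.1 M isotonic phosphate buffer pH 7.4. Residual activity: 4-hydroxyquinoline formation at 310 nm with 150 µM kynuramine, 60 min, 37 °C; n = 3.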

[9] = target: T1, Amine oxidase [flavin-containing] A; experiment: Inhibition of human recombinant MAOA expressed in insect cells assessed as oxidation of kynuramine substrate at 500 uM measured after additional substrate added after 90 mins incubation; details: 1.5 h; outline: as §1
Mus musculus [10] = experiment: Neurotoxicity in C57BL/6J mouse assessed as reduction of striatal tyrosine hydroxylase level at 25 mg/kg, sc after 72 hrs by ELISA; assay type: toxicity, organism-based; design: dose 25 mg/kg, route subcutaneous; details: in vivo
Outline: (§2)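 Female C57BL/6J mice aged 3–4 months, single sc dose, 0.9% saline vehicle, killed 72 h post-dose. Striatum homogenised in hot 1% SDS. GFAP or TH measured by detergent-based sandwich ELISA.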

Mus musculus [11] = experiment: Neurotoxicity in C57BL/6J mouse assessed as increase of striatal GFAP level at 25 mg/kg, sc after 72 hrs by ELISA; assay type: toxicity, organism-based; design: dose 25 mg/kg, route subcutaneous; details: in vivo; outline: as §2
Mus musculus [12] = experiment: Neurotoxicity in C57BL/6J mouse assessed as effect on dopamine level at 25 mg/kg, sc by HPLC analysis; assay type: toxicity, organism-based; design: dose 25 mg/kg, route subcutaneous; details: in vivo
Outline: (§3)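 Female C57BL/6J mice aged 3–4 months, single sc dose, 0.9% saline vehicle, killed 72 h later. Striata homogenised in ice-cold 0.2 M perchloric acid with dihydroxybenzylamine internal standard. Amines measured by C18 reverse-phase HPLC with electrochemical detection, mobile phase pH 3.0.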

Mus musculus [13] = experiment: Neurotoxicity in C57BL/6J mouse assessed as effect on serotonin level at 25 mg/kg, sc by HPLC analysis; assay type: toxicity, organism-based; design: dose 25 mg/kg, route subcutaneous; details: in vivo; outline: as §3
[14] = target: T1, Amine oxidase [flavin-containing] A; experiment: Inhibition of human recombinant MAOA expressed in insect cells assessed as oxidation of kynuramine substrate at 500 uM measured after additional enzyme added after 120 mins incubation; details: 2 h; outline: as §1

Row | Structure (SMILES) | IC50 [1] [µM] | IC50 [2] [µM] | Ratio IC50 (Homo sapiens) | inhibition (INH) [3] | inhibition (INH) [4] | also measured
1 | C1=CCN(Cc2ccccc2)CC1 | 157 | 6540 | 41.6 | Not Active | – | –
2 | C1=CCN(CCCc2ccccc2)CC1 | 86.1 | 812 | 9.4 | Not Active | – | –
3 | O=[N+]([O-])c1ccc(CCN2CC=CCC2)cc1 | 37.8 | 272 | 7.2 | Not Active | Active | –
4 | COc1ccc(CCN2CC=CCC2)cc1OC | 111 | 1360 | 12.3 | Not Active | – | –
5 | C#CCN(C)CCCOc1ccc(Cl)cc1Cl [CLORGILINE] | – | – | – | – | – | inhibition (INH) [5]: Active
6 | C1=CCN(CCc2ccccc2)CC1 | 41.3 | 1180 | 28.7 | – | Active | IC50 [6]: 45.4 µM; Ki [6]: 9.2 µM; inhibition (INH) [7]: Active; inhibition (INH) [8]: Not Active; inhibition (INH) [9]: Active; Activity (Mus musculus [10]): Non-toxic; Activity (Mus musculus [11]): Non-toxic; Activity (Mus musculus [12]): Non-toxic; Activity (Mus musculus [13]): Non-toxic; inhibition (INH) [14]: Active
